Data reported in ChEMBL document CHEMBL4052657, “Design, synthesis and biological evaluation of sulfonamide-substituted diphenylpyrimidine derivatives (Sul-DPPYs) as potent focal adhesion kinase (FAK) inhibitors with antitumor activity” (Bioorg Med Chem, 2017).
Each block holds one molecule with its values, some of them ahead of it.

Legend:
[1] = tested on: ASPC1; experiment: Antiproliferative activity against human AsPC1 cells after 72 hrs by CCK8 assay; settings: ASPC1, 72 h
[2] = tested on: Ramos; experiment: Antiproliferative activity against human Ramos cells after 72 hrs by CCK8 assay; assay type: functional, cell-based
In short: (§1)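 Cells in RPMI-1640 with 10% FBS and 1% penicillin-streptomycin, 37 °C, 5% CO2. Seeded at 3,000 to 5,000 cells/well and grown one day, then exposed to compound for 72 h at 1.25 to 40 µmol/L, five replicates per concentration. CCK-8 read-out is absorbance at 450 nm. Dose-response curves used five concentrations. IC50 is the mean of at least three separate experiments.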

[3] = tested on: NCI-H1975; experiment: Antiproliferative activity against gefitinib-resistant human NCI-H1975 cells harboring FAK after 72 hrs by CCK8 assay; assay type: functional, cell-based; settings: NCI-H1975, 72 h; in short: as §1
[4] = tested on: PANC-1; experiment: Antiproliferative activity against human PANC1 cells after 72 hrs by CCK8 assay; settings: PANC-1, 72 h
[5] = tested on: BXPC-3; experiment: Antiproliferative activity against human BxPC3 cells after 72 hrs by CCK8 assay; settings: BXPC-3, 72 h
[6] = tested on: L02; experiment: Antiproliferative activity against human LO2 cells after 72 hrs by CCK8 assay; settings: L02, 72 h
[7] = tested on: ASPC1; experiment: Induction of apoptosis in human AsPC1 cells assessed as necrotic cells at 10 uM after 72 hrs by Annexin-V-FITC/propidium iodide staining based flow cytometry relative to control; assay type: functional
In short: (§2)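 AsPC-1 cells at 2 to 5 ×10⁵ cells/well were treated for 72 h with DMSO solvent control or compound at 1, 5 or 10 µM in medium with 5% FBS. Cells were then […], stained with annexin V-FITC/propidium iodide and analysed by flow cytometry.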

[8] = tested on: ASPC1; experiment: Antiproliferative activity against human AsPC1 cells assessed as cell viability at 5 uM after 72 hrs by CCK8 assay (reference value: 96.9%); assay type: functional; settings: ASPC1, 72 h, read-out: Activity
[9] = tested on: ASPC1; experiment: Induction of apoptosis in human AsPC1 cells assessed as early apoptotic cells at 5 uM after 72 hrs by Annexin-V-FITC/propidium iodide staining based flow cytometry relative to control; assay type: functional; in short: as §2
[10] = tested on: ASPC1; experiment: Induction of apoptosis in human AsPC1 cells assessed as early apoptotic cells at 1 uM after 72 hrs by Annexin-V-FITC/propidium iodide staining based flow cytometry relative to control; assay type: functional; in short: as §2
[11] = tested on: PANC-1; experiment: Antiproliferative activity against human PANC1 cells assessed as cell viability at 2 uM after 72 hrs by CCK8 assay (reference value: 97.5%); assay type: functional; settings: PANC-1, 72 h, read-out: Activity
[12] = tested on: PANC-1; experiment: Antiproliferative activity against human PANC1 cells assessed as cell viability at 0.5 uM after 72 hrs by CCK8 assay (reference value: 97.5%); assay type: functional; settings: PANC-1, 72 h, read-out: Activity
[13] = tested on: ASPC1; experiment: Induction of apoptosis in human AsPC1 cells after 72 hrs by Annexin-V-FITC/propidium iodide staining based flow cytometry; assay type: functional, cell-based; in short: as §2
[14] = tested on: ASPC1; experiment: Antiproliferative activity against human AsPC1 cells assessed as cell viability at 10 uM after 48 hrs by CCK8 assay (reference value: 98.6%); assay type: functional; settings: ASPC1, 48 h, read-out: Activity
[15] = tested on: PANC-1; experiment: Antiproliferative activity against human PANC1 cells assessed as cell viability at 2 uM after 24 hrs by CCK8 assay relative to control; assay type: functional; settings: PANC-1, 24 h, read-out: Activity
[16] = tested on: ASPC1; experiment: Antiproliferative activity against human AsPC1 cells assessed as cell viability at 5 uM after 24 hrs by CCK8 assay relative to control; assay type: functional; settings: ASPC1, 24 h, read-out: Activity
[17] = tested on: ASPC1; experiment: Induction of apoptosis in human AsPC1 cells assessed as early apoptotic cells at 10 uM after 72 hrs by Annexin-V-FITC/propidium iodide staining based flow cytometry relative to control; assay type: functional; in short: as §2
[18] = tested on: ASPC1; experiment: Antiproliferative activity against human AsPC1 cells assessed as cell viability at 1.25 uM after 24 hrs by CCK8 assay relative to control; assay type: functional; settings: ASPC1, 24 h, read-out: Activity
[19] = tested on: ASPC1; experiment: Induction of apoptosis in human AsPC1 cells assessed as necrotic cells at 5 uM after 72 hrs by Annexin-V-FITC/propidium iodide staining based flow cytometry relative to control; assay type: functional; in short: as §2
[20] = tested on: ASPC1; experiment: Induction of apoptosis in human AsPC1 cells assessed as late apoptotic cells at 10 uM after 72 hrs by Annexin-V-FITC/propidium iodide staining based flow cytometry relative to control; assay type: functional; in short: as §2
[21] = tested on: ASPC1; experiment: Antiproliferative activity against human AsPC1 cells assessed as cell viability at 1.25 uM after 72 hrs by CCK8 assay (reference value: 96.9%); assay type: functional; settings: ASPC1, 72 h, read-out: Activity
[22] = tested on: PANC-1; experiment: Antiproliferative activity against human PANC1 cells assessed as cell viability at 0.5 uM after 48 hrs by CCK8 assay (reference value: 99%); assay type: functional; settings: PANC-1, 48 h, read-out: Activity
[23] = tested on: PANC-1; experiment: Antiproliferative activity against human PANC1 cells assessed as cell viability at 0.5 uM after 24 hrs by CCK8 assay relative to control; assay type: functional; settings: PANC-1, 24 h, read-out: Activity
[24] = tested on: ASPC1; experiment: Antiproliferative activity against human AsPC1 cells assessed as cell viability at 10 uM after 72 hrs by CCK8 assay (reference value: 96.9%); assay type: functional; settings: ASPC1, 72 h, read-out: Activity
[25] = tested on: ASPC1; experiment: Antiproliferative activity against human AsPC1 cells assessed as cell viability at 5 uM after 48 hrs by CCK8 assay (reference value: 98.6%); assay type: functional; settings: ASPC1, 48 h, read-out: Activity
[26] = tested on: ASPC1; experiment: Induction of apoptosis in human AsPC1 cells assessed as viable cells at 5 uM after 72 hrs by Annexin-V-FITC/propidium iodide staining based flow cytometry relative to control; assay type: functional; settings: ASPC1, 72 h, read-out: Activity; in short: as §2
[27] = tested on: ASPC1; experiment: Induction of apoptosis in human AsPC1 cells assessed as necrotic cells at 1 uM after 72 hrs by Annexin-V-FITC/propidium iodide staining based flow cytometry relative to control; assay type: functional; in short: as §2
[28] = tested on: ASPC1; experiment: Antiproliferative activity against human AsPC1 cells assessed as cell viability at 1.25 uM after 48 hrs by CCK8 assay (reference value: 98.6%); assay type: functional; settings: ASPC1, 48 h, read-out: Activity
[29] = tested on: PANC-1; experiment: Antiproliferative activity against human PANC1 cells assessed as cell viability at 8 uM after 72 hrs by CCK8 assay (reference value: 97.5%); assay type: functional; settings: PANC-1, 72 h, read-out: Activity
[30] = tested on: ASPC1; experiment: Induction of apoptosis in human AsPC1 cells assessed as late apoptotic cells at 1 uM after 72 hrs by Annexin-V-FITC/propidium iodide staining based flow cytometry relative to control; assay type: functional; in short: as §2
[31] = tested on: PANC-1; experiment: Antiproliferative activity against human PANC1 cells assessed as cell viability at 2 uM after 48 hrs by CCK8 assay (reference value: 99%); assay type: functional; settings: PANC-1, 48 h, read-out: Activity
[32] = tested on: ASPC1; experiment: Induction of apoptosis in human AsPC1 cells assessed as viable cells at 1 uM after 72 hrs by Annexin-V-FITC/propidium iodide staining based flow cytometry relative to control; assay type: functional; settings: ASPC1, 72 h, read-out: Activity; in short: as §2
[33] = tested on: ASPC1; experiment: Induction of apoptosis in human AsPC1 cells assessed as viable cells at 10 uM after 72 hrs by Annexin-V-FITC/propidium iodide staining based flow cytometry relative to control; assay type: functional; settings: ASPC1, 72 h, read-out: Activity; in short: as §2
[34] = tested on: ASPC1; experiment: Antiproliferative activity against human AsPC1 cells assessed as cell viability at 10 uM after 24 hrs by CCK8 assay relative to control; assay type: functional; settings: ASPC1, 24 h, read-out: Activity
[35] = tested on: PANC-1; experiment: Antiproliferative activity against human PANC1 cells assessed as cell viability at 8 uM after 24 hrs by CCK8 assay relative to control; assay type: functional; settings: PANC-1, 24 h, read-out: Activity
[36] = tested on: ASPC1; experiment: Induction of apoptosis in human AsPC1 cells assessed as late apoptotic cells at 5 uM after 72 hrs by Annexin-V-FITC/propidium iodide staining based flow cytometry relative to control; assay type: functional; in short: as §2
[37] = tested on: PANC-1; experiment: Antiproliferative activity against human PANC1 cells assessed as cell viability at 8 uM after 48 hrs by CCK8 assay (reference value: 99%); assay type: functional; settings: PANC-1, 48 h, read-out: Activity

IC50 [1]: 1.55 µM
IC50 [2]: 6.17 µM
IC50 [3]: 7.07 µM
IC50 [4]: 2.76 µM
IC50 [5]: 19.4 µM
Structure (SMILES): CNC(=O)c1ccccc1Nc1nc(Nc2ccc(NS(=O)(=O)c3ccc(C)cc3)cc2)ncc1Cl
IC50 [6]: 28.7 µM

IC50 [1]: 26.8 µM
IC50 [2]: > 10 µM
IC50 [3]: > 10 µM
IC50 [4]: 30.4 µM
IC50 [5]: 20.2 µM
Structure (SMILES): Nc1ccn([C@@H]2O[C@H](CO)[C@@H](O)C2(F)F)c(=O)n1 [GEMCITABINE]
IC50 [6]: > 20 µM

IC50 [1]: 1.78 µM
IC50 [2]: 4.61 µM
IC50 [3]: 4.89 µM
IC50 [4]: 0.03 µM
IC50 [5]: 10.6 µM
Structure (SMILES): CNC(=O)c1ccccc1Nc1nc(Nc2ccc(NS(=O)(=O)c3ccc(OC)cc3)c(C)c2)ncc1Cl
IC50 [6]: 2.88 µM

IC50 [1]: 6.69 µM
IC50 [2]: 24.6 µM
IC50 [3]: 12.9 µM
IC50 [4]: 5.7 µM
IC50 [5]: 31.6 µM
Structure (SMILES): CNC(=O)c1ccccc1Nc1nc(Nc2ccc(NS(=O)(=O)c3ccc(F)cc3)c(OC)c2)ncc1Cl
IC50 [6]: 19.7 µM

IC50 [1]: 6.73 µM
IC50 [4]: > 20 µM
IC50 [5]: 1.03 µM
Structure (SMILES): CNC(=O)c1ccccc1Nc1nc(Nc2ccc(N3CCOCC3)cc2OC)ncc1Cl
IC50 [6]: 5.37 µM

IC50 [1]: 2.39 µM
IC50 [2]: 14.4 µM
IC50 [3]: 4.1 µM
IC50 [4]: 1.75 µM
IC50 [5]: 5.86 µM
Structure (SMILES): CNC(=O)c1ccccc1Nc1nc(Nc2ccc(Oc3ccc(NS(=O)(=O)C(F)(F)F)cc3)cc2)ncc1Cl
IC50 [6]: 3.37 µM

IC50 [1]: 3.92 µM
IC50 [2]: 2.18 µM
IC50 [3]: 3.71 µM
IC50 [4]: 0.53 µM
IC50 [5]: 6.92 µM
Structure (SMILES): CNC(=O)c1ccccc1Nc1nc(Nc2ccc(NS(=O)(=O)c3ccc(F)cc3)cc2)ncc1Cl
Activity [7]: 0.6%
viability at 5 µM [8]: 49.1%
Activity [9]: 21.8%
Activity [10]: 28.5%
viability at 2 µM [11]: 36.2%
viability at 0.5 µM [12]: 45.9%
Activity [13]: Dose-dependent effect
viability at 10 µM [14]: 47.1%
viability at 2 µM [15]: 68.8%
viability at 5 µM [16]: 79.4%
Activity [17]: 24.4%
viability at 1.25 µM [18]: 90%
Activity [19]: 1.1%
Activity [20]: 62.9%
viability at 1.25 µM [21]: 52%
viability at 0.5 µM [22]: 53.3%
viability at 0.5 µM [23]: 71.6%
viability at 10 µM [24]: 23.9%
viability at 5 µM [25]: 76%
viability at 5 µM [26]: 24%
Activity [27]: 0.6%
viability at 1.25 µM [28]: 79.4%
viability at 8 µM [29]: 17.2%
Activity [30]: 27.3%
viability at 2 µM [31]: 39.3%
viability at 1 µM [32]: 43.6%
viability at 10 µM [33]: 12.1%
viability at 10 µM [34]: 52%
IC50 [6]: 11.5 µM
viability at 8 µM [35]: 42.8%
Activity [36]: 53.1%
viability at 8 µM [37]: 21.3%

IC50 [1]: 2.75 µM
IC50 [2]: 19.8 µM
IC50 [3]: 6.29 µM
IC50 [4]: 3.61 µM
IC50 [5]: 14.2 µM
Structure (SMILES): CNC(=O)c1ccccc1Nc1nc(Nc2ccc(Oc3ccc(NS(C)(=O)=O)cc3)cc2)ncc1Cl
IC50 [6]: 16.5 µM

IC50 [1]: 2.32 µM
IC50 [2]: 20.3 µM
IC50 [3]: 9.56 µM
IC50 [4]: 2.99 µM
IC50 [5]: 23.1 µM
Structure (SMILES): CNC(=O)c1ccccc1Nc1nc(Nc2ccc(NS(=O)(=O)c3ccc(C)cc3)c(C)c2)ncc1Cl
IC50 [6]: 27.5 µM

IC50 [1]: 10.1 µM
IC50 [2]: 12.1 µM
IC50 [3]: 8.5 µM
IC50 [4]: > 40 µM
IC50 [5]: 22.5 µM
Structure (SMILES): CNC(=O)c1ccccc1Nc1nc(Nc2ccc(NS(=O)(=O)c3ccc(C)cc3)c(OC)c2)ncc1Cl
IC50 [6]: > 40 µM

IC50 [1]: 3.49 µM
IC50 [2]: 9.1 µM
IC50 [3]: 4.28 µM
IC50 [4]: 1.8 µM
IC50 [5]: 24.1 µM
Structure (SMILES): CNC(=O)c1ccccc1Nc1nc(Nc2ccc(NS(=O)(=O)c3ccc(OC)cc3)cc2)ncc1Cl
IC50 [6]: 8.37 µM
